Measurements reported in EPA's CvTdb concentration-time database.

Columns and labels:
Mouse [1] = assay: concentration in plasma after dosing; settings: 10 min; dosed: 2-Hydroxy-4-methoxybenzophenone; 50 mg/kg; iv; Male; B6C3F1
Rat [2] = assay: concentration in plasma after dosing; settings: dosed: 2-Hydroxy-4-methoxybenzophenone, 250 mg/kg, oral, Female, F344
Mouse [3] = assay: concentration in plasma after dosing; settings: 0.25 h; dosed: 2-Hydroxy-4-methoxybenzophenone; 250 mg/kg; oral; Male; B6C3F1
Mouse [4] = assay: concentration in plasma after dosing; settings: 10 min; dosed: 2-Hydroxy-4-methoxybenzophenone; 250 mg/kg; oral; Male; B6C3F1
Rat [5] = assay: concentration in plasma after dosing; settings: dosed: 2-Hydroxy-4-methoxybenzophenone, 100 mg/kg, oral, Female, F344
Mouse [6] = assay: concentration in plasma after dosing; settings: 3 h; dosed: 2-Hydroxy-4-methoxybenzophenone; 50 mg/kg; iv; Male; B6C3F1
Rat [7] = assay: concentration in plasma after dosing; settings: dosed: 2-Hydroxy-4-methoxybenzophenone, 8 mg/kg, iv, Male, F344
Mouse [8] = assay: concentration in plasma after dosing; settings: 2 h; dosed: 2-Hydroxy-4-methoxybenzophenone; 500 mg/kg; oral; Female; B6C3F1
Rat [9] = assay: concentration in plasma after dosing; settings: dosed: Nitrite, 80 mg/kg, oral, Female, F344
Rat [10] = assay: concentration in plasma after dosing; settings: dosed: Nitrite, 80 mg/kg, oral, Female, F344; remark: listed apart in the source
Rat [11] = assay: concentration in liver after dosing; settings: 6 h; dosed: Perfluorooctanoic acid; 80 mg/kg; oral; Female; Harlan Sprague Dawley
Rat [12] = assay: concentration in kidney after dosing; settings: 6 h; dosed: Fluorotelomer alcohol 8+2; 24 mg/kg; oral; Male; Harlan Sprague Dawley
Rat [13] = assay: concentration in kidney after dosing; settings: 1200 h; dosed: Perfluorooctanoic acid; 12 mg/kg; oral; Male; Harlan Sprague Dawley
Rat [14] = assay: concentration in plasma after dosing; settings: dosed: 678-39-7, 40 mg/kg, iv, Female, Harlan Sprague-Dawley
Rat [15] = assay: concentration in kidney after dosing; settings: 1 h; dosed: Fluorotelomer alcohol 8+2; 80 mg/kg; oral; Female; Harlan Sprague Dawley
Rat [16] = assay: concentration in kidney after dosing; settings: 0.5 h; dosed: Potassium Perfluorobutane Sulfonate; 20 mg/kg; oral; Female; Harlan Sprague Dawley
Rat [17] = assay: concentration in plasma after dosing; settings: dosed: Potassium Perfluorobutane Sulfonate, 4 mg/kg, iv, Male, F344
Rat [18] = assay: concentration in plasma after dosing; settings: dosed: Potassium Perfluorobutane Sulfonate, 4 mg/kg, iv, Male, F344; remark: listed apart in the source
Rat [19] = assay: concentration in plasma after dosing; settings: 1.5 h; dosed: Potassium Perfluorobutane Sulfonate; 4 mg/kg; iv; Male; F344
rat [20] = assay: concentration in serum after dosing; settings: dosed: benzo[a]pyrene, male, Wistar
human = assay: concentration in urine after dosing; negative times count back from the end of exposure; settings: dosed: methanol, inhalation, duration: 8 hr
Outline: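 Points were largely digitised from plot screenshots with WebPlotDigitizer or otherwise copied from tables, and they remain in the units each source reported. They come from published in vivo toxicokinetic studies and two structured collections. Sampling and analytical methods follow each source and were often not reported.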

COc1ccc(C(=O)c2ccccc2)c(O)c1 [2-Hydroxy-4-methoxybenzophenone]
Settings	concentration in plasma [ng/mL]
Mouse [1]	14000
Mouse [3]	289
Mouse [4]	148
Mouse [6]	218
Mouse [8]	81.6

Settings	concentration in plasma [ng/mL]
Rat [2], 0.25 h	56.9
Rat [2], 4 h	26.2
Rat [5], 3 h	13.6
Rat [5], 10 min	27.8
Rat [7], 0.25 h	1950
Rat [7], 2 h	84.6

O=N[O-] [Nitrite]
concentration in plasma [ng/mL]
Settings	5 min	6 h	8 h	10 min
Rat [9]	–	1700	–	10800
Rat [10]	6900	–	1800	–

O=C(O)C(F)(F)C(F)(F)C(F)(F)C(F)(F)C(F)(F)C(F)(F)C(F)(F)F [Perfluorooctanoic acid]
Settings	concentration in kidney [ng/g]	concentration in liver [ng/g]
Rat [11]	–	160000
Rat [12]	421	–
Rat [13]	695	–
Rat [15]	353	–

Rat [14]
Settings	concentration in plasma [ng/mL]
1 h	2280
24 h	58.8

O=S(=O)([O-])C(F)(F)C(F)(F)C(F)(F)C(F)(F)F.[K+] [Potassium Perfluorobutane Sulfonate]
Settings	concentration in kidney [ng/g]	concentration in plasma [ng/mL]
Rat [16]	23200	–
Rat [19]	–	11400

concentration in plasma [ng/mL]
Settings	0.5 h	0.75 h	12 h	24 h
Rat [17]	–	24500	–	575
Rat [18]	22200	–	938	–

c1ccc2c(c1)cc1ccc3cccc4ccc2c1c34 [benzo[a]pyrene]
rat [20]
Settings	concentration in serum [ng/mL]
0.3352 h, 2 mg/kg, iv	2230
0.4717 h, 20 mg/kg, oral	116
0.752 h, 2 mg/kg, iv	1020
1.006 h, 2 mg/kg, iv	635
1.061 h, 20 mg/kg, oral	486
1.985 h, 20 mg/kg, oral	989
2.002 h, 2 mg/kg, iv	85.5
3.99 h, 20 mg/kg, oral	936
4.005 h, 2 mg/kg, iv	4.48
5.975 h, 20 mg/kg, oral	261
5.998 h, 2 mg/kg, iv	2.43
7.98 h, 20 mg/kg, oral	86
8 h, 2 mg/kg, iv	2.04
9.966 h, 20 mg/kg, oral	16.8
24.02 h, 20 mg/kg, oral	1.38

CO [methanol]
human
Settings	concentration in urine [ng/mL]
0 h, 78 ppm	3490
0 h, 158 ppm	6700
0 h, 231 ppm	9600
1.997 h, 300 mg/m^3, male	7640
2 h, 78 ppm	2290
2 h, 158 ppm	5240
2 h, 231 ppm	7600
2.005 h, 205 mg/m^3, male	5340
2.035 h, 102 mg/m^3, male	2420
3.995 h, 300 mg/m^3, male	4350
4 h, 78 ppm	1770
4 h, 102 mg/m^3, male	1630
4 h, 158 ppm	2690
4 h, 231 ppm	4360
4.036 h, 205 mg/m^3, male	2760
5.995 h, 102 mg/m^3, male	1360
6 h, 78 ppm	1470
6 h, 158 ppm	1830
6 h, 231 ppm	2400
6.026 h, 205 mg/m^3, male	1810
6.031 h, 300 mg/m^3, male	2430
10.88 h, 205 mg/m^3, male	1280
10.91 h, 102 mg/m^3, male	1090
10.94 h, 300 mg/m^3, male	1480
11 h, 78 ppm	1140
11 h, 158 ppm	1360
11 h, 231 ppm	1660
15.5 h, 231 ppm	1030
15.71 h, 205 mg/m^3, male	1140
53 s, 300 mg/m^3, male	9620
65 s, 205 mg/m^3, male	6690
67 s, 102 mg/m^3, male	3420

human, during exposure
Settings	concentration in urine [ng/mL]
-8 h, 78 ppm	572
-8 h, 158 ppm	1030
-8 h, 231 ppm	1340
-7.859 h, 300 mg/m^3, male	802
-7.832 h, 102 mg/m^3, male	802
-7.832 h, 205 mg/m^3, male	802
-6.075 h, 300 mg/m^3, male	4350
-6 h, 78 ppm	1750
-6 h, 158 ppm	3090
-6 h, 231 ppm	4340
-5.977 h, 205 mg/m^3, male	3090
-5.962 h, 102 mg/m^3, male	1700
-4.073 h, 205 mg/m^3, male	4890
-4.031 h, 300 mg/m^3, male	6790
-4 h, 78 ppm	2390
-4 h, 158 ppm	4820
-4 h, 231 ppm	6830
-3.984 h, 102 mg/m^3, male	2500
-2.068 h, 205 mg/m^3, male	5830
-2 h, 78 ppm	3090
-2 h, 158 ppm	5920
-2 h, 231 ppm	8400
-1.993 h, 300 mg/m^3, male	8430
-1.981 h, 102 mg/m^3, male	3130
